Assay results of several laboratories.
Lines come from different studies, so protocols differ.
CDK13: Cyclin-dependent kinase 13 (CDK13, Homo sapiens, UniProt Q14004)
CDK13 with cyclin K: Cyclin-dependent kinase 13, with cyclin K (CDK13, Homo sapiens, UniProt Q14004)

Compound	target	test	setting	quantity	result
CN([C@@H]1CCc2c(CC(=O)O)c3cc(S(C)(=O)=O)ccc3n2C1)S(=O)(=O)c1ccc(F)cc1	CDK13	cell-free assay, competition with immobilised ligand	1 µM	remaining binding	86%
Cc1ccc(C(=O)NCc2ccsc2)cc1C#Cc1cn(C(C)C)c2ncnc(N)c12	CDK13 with cyclin K	enzyme activity, inhibitor	1 µM	activity vs control	85%
CN(C)c1nccc(-c2cnc3ncccn23)n1	CDK13	binding	1 µM	remaining binding	58%
Nc1ncnc2occ(-c3ccc(NC(=O)Nc4cc(C(F)(F)F)ccc4F)cc3)c12	CDK13	cell-free assay, inhibitor	20 µM	remaining signal	0.1%
CN1CC(Oc2cnc(C#N)cc2-c2ccn3nc(NC(=O)C4CC4)cc3c2)C1	CDK13 with cyclin K	enzyme activity, inhibitor	1 µM	inhibition	1%
Cc1ccc(C(=O)Nc2ccc(CN3CCN(C)CC3)c(C(F)(F)F)c2)cc1C#Cc1cnc2cccnn12	CDK13	enzyme activity, inhibitor	23.5 nM	remaining activity	6.4%
COc1cc(Cl)c(C(=O)N[C@@H](CN[C@H]2CC[C@@H](N)CC2)Cc2ccc(C#N)cc2)cc1-c1ccc(CN[C@H](C)c2ccc(C)cc2)o1	CDK13 with cyclin K	enzyme activity, inhibitor	1 µM	remaining activity	107%
C[C@H](NC(=O)c1cnc2n1[C@](C)(Cc1ccc(C#N)cc1)C(=O)N2c1cc(Cl)c(F)c(Cl)c1)C(=O)NC1(c2ccccn2)CC1	CDK13	cell-free assay, competition with immobilised ligand	1 µM	remaining binding	100%
